Laboratory results taken from ChEMBL document CHEMBL3621102, “Structure-activity study of quinazoline derivatives leading to the discovery of potent EGFR-T790M inhibitors” (Eur J Med Chem, 2015).
Active and inactive are the calls of the source. The calls are words filed in the database; no cut-off is given here.

Key:
Mus musculus [1] = experiment: Toxicity in human HCC827 cells xenografted BALB/c mouse assessed as induction of eye disease at 5 mg/kg po, qd for 12 days; format: organism-based; conditions: in vivo, 288 h
Procedure, shortened: (§1)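 Athymic mice bearing subcutaneous right-flank xenografts (2 × 10⁶ cells, dosed at 100–300 mm³; n = 6 per group; vehicle controls). Health was observed daily and body weight measured on indicated days. Body weight change (%) = (Wt/W0 − 1) × 100 against predosing weight, given as group mean ± SEM.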

NCI-H1975 [2] = experiment: Antitumor activity against human NCI-H1975 cells xenografted in BALB/c mouse assessed as tumor growth inhibition at 13 mg/kg po, qd for 21 days; format: functional, organism-based
Procedure, shortened: (§2)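 Athymic mice received 2 × 10⁶ tumour cells subcutaneously in the right flank. At 100–300 mm³ they were randomised to control and treatment groups (n = 6); controls received vehicle alone. Tumour volume = length × width²/2 and RTV = Vt/V0.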

Mus musculus [3] = experiment: Toxicity in human A431 cells xenografted BALB/c mouse assessed as induction of eye diseases at 5 and 10 mg/kg po, qd for 18 days; format: organism-based, A-431; conditions: in vivo, 432 h; procedure, shortened: as §1
[4] = Clearance in Sprague-Dawley rat at 1 mg/kg, iv incubated for 24 hrs by LC/MS/MS method; format: ADME, organism-based; conditions: in vivo
Procedure, shortened: (§3)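 Male Sprague-Dawley rats (n = 3) dosed once at 1 mg/kg iv via tail vein, or once at 5 mg/kg by oral gavage, using the same formulation. Serial blood samples were taken over 24 h. Plasma levels were measured by LC/MS/MS (C18 column, 10 mM ammonium formate-0.1% formic acid water/methanol 10/90, ESI positive). Parameters were derived by noncompartmental analysis.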

NCI-H1975 [5] = experiment: Antiproliferative activity against human NCI-H1975 cells assessed as growth inhibition; format: functional
Procedure, shortened: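 NCI-H1975 cells were grown in RPMI with 1 mM sodium pyruvate, 10% FBS and 1% penicillin-streptomycin, under humidified 5% CO₂ at 37 °C. Growth inhibition was read as GI₅₀.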

[6] = Mean residence time in Sprague-Dawley rat at 1 mg/kg, iv incubated for 24 hrs by LC/MS/MS method; format: ADME, organism-based; conditions: in vivo; procedure, shortened: as §3
Mus musculus [7] = experiment: Toxicity in NCI-H1975 xenografted BALB/c mouse assessed as body weight change at 13 mg/kg po, qd for 21 days; format: organism-based; conditions: in vivo, 504 h; procedure, shortened: as §1
Mus musculus [8] = experiment: Toxicity in human A431 cells xenografted BALB/c mouse assessed as body weight loss at 5 and 10 mg/kg po, qd for 18 days; format: organism-based, A-431; conditions: in vivo, 432 h; procedure, shortened: as §1
[9] = AUC (0 to infinity) in Sprague-Dawley rat at 1 mg/kg, iv by LC/MS/MS method; format: ADME, organism-based; design: dose 1 mg/kg, time infinity, route intravenous; conditions: in vivo; procedure, shortened: as §3
Mus musculus [10] = experiment: Toxicity in human HCC827 cells xenografted BALB/c mouse assessed as induction of exfoliative skin disorders at 5 mg/kg po, qd for 12 days; format: organism-based; conditions: in vivo, 288 h; procedure, shortened: as §1
Mus musculus [11] = experiment: Toxicity in NCI-H1975 xenografted BALB/c mouse assessed as induction of exfoliative skin disorders at 13 mg/kg po, qd for 21 days; format: organism-based; conditions: in vivo, 504 h; procedure, shortened: as §1
A-431 [12] = experiment: Antitumor activity against human A431 cells xenografted in BALB/c mouse assessed as tumor growth inhibition at 10 mg/kg po, qd for 18 days; format: functional, organism-based; procedure, shortened: as §2
Mus musculus [13] = experiment: Toxicity in NCI-H1975 xenografted BALB/c mouse assessed as induction of eye diseases at 13 mg/kg po, qd for 21 days; format: organism-based; conditions: in vivo, 504 h; procedure, shortened: as §1
[14] = Elimination half-life in Sprague-Dawley rat at 1 mg/kg, iv incubated for 24 hrs by LC/MS/MS method; format: ADME, organism-based; conditions: in vivo, read-out: beta t1/2 (converted); procedure, shortened: as §3
Mus musculus [15] = experiment: Toxicity in human A431 cells xenografted BALB/c mouse assessed as induction of exfoliative skin disorders at 5 and 10 mg/kg po, qd for 18 days; format: organism-based, A-431; conditions: in vivo, 432 h; procedure, shortened: as §1
[16] = Apparent volume of distribution in Sprague-Dawley rat at 1 mg/kg, iv incubated for 24 hrs by LC/MS/MS method; format: ADME, organism-based; conditions: in vivo, read-out: Vd(app); procedure, shortened: as §3
[17] = molecular target: Epidermal growth factor receptor (Homo sapiens, UniProt P00533); experiment: Inhibition of EGFR (unknown origin) by ELISA method
Chain of Epidermal growth factor receptor (P00533 whole entry): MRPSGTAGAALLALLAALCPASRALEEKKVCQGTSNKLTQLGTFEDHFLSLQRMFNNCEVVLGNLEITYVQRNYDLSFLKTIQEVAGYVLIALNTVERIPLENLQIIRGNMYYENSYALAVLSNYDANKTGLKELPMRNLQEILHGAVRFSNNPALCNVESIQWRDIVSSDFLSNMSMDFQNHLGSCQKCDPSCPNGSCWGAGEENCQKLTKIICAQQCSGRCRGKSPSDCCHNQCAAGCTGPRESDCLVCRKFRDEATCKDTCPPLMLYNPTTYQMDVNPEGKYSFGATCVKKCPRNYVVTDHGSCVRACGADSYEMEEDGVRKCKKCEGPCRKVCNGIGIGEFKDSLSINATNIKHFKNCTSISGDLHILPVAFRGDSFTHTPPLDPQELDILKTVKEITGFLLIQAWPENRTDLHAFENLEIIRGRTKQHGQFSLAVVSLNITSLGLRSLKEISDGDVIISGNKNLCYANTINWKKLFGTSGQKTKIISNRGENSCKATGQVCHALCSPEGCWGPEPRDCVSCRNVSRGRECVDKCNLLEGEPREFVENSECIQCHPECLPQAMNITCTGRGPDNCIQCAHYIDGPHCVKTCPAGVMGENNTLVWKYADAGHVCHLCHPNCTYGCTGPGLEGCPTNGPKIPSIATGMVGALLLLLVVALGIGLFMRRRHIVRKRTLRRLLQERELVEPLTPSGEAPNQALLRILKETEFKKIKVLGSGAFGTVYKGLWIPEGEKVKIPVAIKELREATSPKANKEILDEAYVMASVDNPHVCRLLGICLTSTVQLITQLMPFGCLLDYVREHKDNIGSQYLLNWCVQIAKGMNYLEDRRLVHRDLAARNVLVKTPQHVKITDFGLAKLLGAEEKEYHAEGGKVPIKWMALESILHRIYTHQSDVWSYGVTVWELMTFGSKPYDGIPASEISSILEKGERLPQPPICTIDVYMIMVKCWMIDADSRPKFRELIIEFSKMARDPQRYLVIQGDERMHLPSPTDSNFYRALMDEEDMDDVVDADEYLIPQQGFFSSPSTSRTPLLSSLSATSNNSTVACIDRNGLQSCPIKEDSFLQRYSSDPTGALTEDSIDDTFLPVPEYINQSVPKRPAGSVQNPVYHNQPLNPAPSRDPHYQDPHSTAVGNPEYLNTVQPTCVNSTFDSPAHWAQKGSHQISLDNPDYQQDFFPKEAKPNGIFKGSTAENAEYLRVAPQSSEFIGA

Mus musculus [18] = experiment: Toxicity in NCI-H1975 xenografted BALB/c mouse assessed as induction of exfoliative skin disorders at 20 mg/kg po, qd for 21 days; format: organism-based; conditions: in vivo, 504 h; procedure, shortened: as §1
Mus musculus [19] = experiment: Toxicity in human HCC827 cells xenografted BALB/c mouse assessed as body weight loss at 5 mg/kg po, qd for 12 days; format: organism-based; conditions: in vivo, 288 h; procedure, shortened: as §1
[20] = Bioavailability in Sprague-Dawley rat at 1 mg/kg, iv incubated for 24 hrs by LC/MS/MS method; format: ADME, organism-based; conditions: in vivo; procedure, shortened: as §3
A-431 [21] = experiment: Antitumor activity against human A431 cells xenografted in BALB/c mouse assessed as tumor growth inhibition at 5 mg/kg po, qd for 18 days; format: functional, organism-based; procedure, shortened: as §2
HCC827 = experiment: Antitumor activity against human HCC827 cells xenografted in BALB/c mouse assessed as tumor growth inhibition at 5 mg/kg po, qd for 12 days; format: functional, organism-based; procedure, shortened: as §2
[22] = AUC (0 to 24 hrs) in Sprague-Dawley rat at 1 mg/kg, iv by LC/MS/MS method; format: ADME, organism-based; design: time < 24 hr, dose 1 mg/kg, route intravenous; conditions: in vivo; procedure, shortened: as §3
Mus musculus [23] = experiment: Toxicity in NCI-H1975 xenografted BALB/c mouse assessed as induction of eye diseases at 20 mg/kg po, qd for 21 days; format: organism-based; conditions: in vivo, 504 h; procedure, shortened: as §1
Mus musculus [24] = experiment: Toxicity in NCI-H1975 xenografted BALB/c mouse assessed as skin toxicity at 10 mg/kg po, qd for 21 days; format: organism-based; conditions: in vivo, 504 h; procedure, shortened: as §1
NCI-H1975 [25] = experiment: Antitumor activity against human NCI-H1975 cells xenografted in BALB/c mouse assessed as tumor growth inhibition at 10 mg/kg po, qd for 21 days; format: functional, organism-based; procedure, shortened: as §2
Mus musculus [26] = experiment: Toxicity in NCI-H1975 xenografted BALB/c mouse assessed as body weight change at 10 mg/kg po, qd for 21 days; format: organism-based; conditions: in vivo, 504 h; procedure, shortened: as §1
Mus musculus [27] = experiment: Toxicity in NCI-H1975 xenografted BALB/c mouse assessed as body weight loss at 8 mg/kg po, qd for 21 days; format: organism-based; conditions: in vivo, 504 h; procedure, shortened: as §1
Mus musculus [28] = experiment: Toxicity in NCI-H1975 xenografted BALB/c mouse assessed as induction of lethargy at 8 mg/kg po, qd for 21 days; format: organism-based; conditions: in vivo, 504 h; procedure, shortened: as §1
Mus musculus [29] = experiment: Toxicity in NCI-H1975 xenografted BALB/c mouse assessed as induction of exfoliative skin disorder at 8 mg/kg po, qd for 21 days; format: organism-based; conditions: in vivo, 504 h; procedure, shortened: as §1
Mus musculus [30] = experiment: Toxicity in NCI-H1975 xenografted BALB/c mouse assessed as induction of weakness at 8 mg/kg po, qd for 21 days; format: organism-based; conditions: in vivo, 504 h; procedure, shortened: as §1
NCI-H1975 [31] = experiment: Antitumor activity against human NCI-H1975 cells xenografted in BALB/c mouse assessed as tumor growth inhibition at 8 mg/kg po, qd for 21 days; format: functional, organism-based; procedure, shortened: as §2
[32] = Toxicity in NCI-H1975 xenografted BALB/c mouse assessed as induction of mouse mortality at 8 mg/kg po, qd for 9 days; format: organism-based; conditions: in vivo
Procedure, shortened: (§4)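 Athymic mice received 2 × 10⁶ NCI-H1975 cells subcutaneously in the right flank. When tumours reached 100–300 mm³, mice were randomised into control and treatment groups (n = 6 per group), and controls got vehicle alone. Health was checked daily, and body weight and tumour size were measured on set days during treatment.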

Mus musculus [33] = experiment: Toxicity in NCI-H1975 xenografted BALB/c mouse assessed as induction of eye disease at 8 mg/kg po, qd for 21 days; format: organism-based; conditions: in vivo, 504 h; procedure, shortened: as §1
Mus musculus [34] = experiment: Toxicity in NCI-H1975 xenografted BALB/c mouse at 10 mg/kg po, qd for 7 days measured after drug cessation; format: organism-based; conditions: in vivo, 168 h; procedure, shortened: as §1
[35] = Toxicity in NCI-H1975 xenografted BALB/c mouse assessed as induction of mouse mortality at 10 mg/kg po, qd for days; format: organism-based; conditions: in vivo; procedure, shortened: as §4
Mus musculus [36] = experiment: Toxicity in NCI-H1975 xenografted BALB/c mouse assessed as body weight loss at 10 mg/kg po, qd for 21 days; format: organism-based; conditions: in vivo, 504 h; procedure, shortened: as §1

Question: With `O=C(/C=C/CNC1CC1)Nc1cc2c(Nc3ccc(F)c(Cl)c3)ncnc2cc1O[C@H]1CCOC1` as the molecule, how does the Activity (Mus musculus [1]) read?
Answer: Non-toxic

Question: What about the TGI (NCI-H1975 [2]) of the same molecule?
Answer: Active

Question: What about the Activity (Mus musculus [3]) of the same molecule?
Answer: Non-toxic

Question: What about the clearance [4] of the same molecule?
Answer: 25.7 mL/min/kg

Question: And the GI50 (NCI-H1975 [5])?
Answer: 10.2 nM

Question: And the MRT [6]?
Answer: 3.88 h

Question: What about the Activity (Mus musculus [7]) of the same molecule?
Answer: Non-toxic

Question: What about the Activity (Mus musculus [8]) of the same molecule?
Answer: Non-toxic

Question: What about the AUC(0-inf) [9] of the same molecule?
Answer: 662 ng·h/mL

Question: And the Activity (Mus musculus [10])?
Answer: Non-toxic

Question: And the Activity (Mus musculus [11])?
Answer: Non-toxic

Question: And the TGI (A-431 [12])?
Answer: Active

Question: And the Activity (Mus musculus [13])?
Answer: Non-toxic

Question: And the half-life [14]?
Answer: 3.15 h

Question: And the Activity (Mus musculus [15])?
Answer: Non-toxic

Question: And the Vd [16]?
Answer: 3.82 L/kg

Question: What about the IC50 [17] of the same molecule?
Answer: 6.5 nM

Question: What about the Activity (Mus musculus [18]) of the same molecule?
Answer: Non-toxic

Question: And the Activity (Mus musculus [19])?
Answer: Non-toxic

Question: And the bioavailability [20]?
Answer: 83.5%

Question: And the TGI (A-431 [21])?
Answer: inactive

Question: And the TGI (HCC827)?
Answer: Active

Question: What about the AUC(0-t) at 24 h [22] of the same molecule?
Answer: 660 ng·h/mL

Question: And the Activity (Mus musculus [23])?
Answer: Non-toxic

Question: Which GI50 (NCI-H1975 [5]) does the source give for `C#Cc1cccc(Nc2ncnc3cc(OC)c(NC(=O)/C=C/CNC4CC4)cc23)c1` here?
Answer: 18.9 nM

Question: What about the Activity (Mus musculus [24]) of the same molecule?
Answer: Toxic

Question: And the IC50 [17]?
Answer: 7.9 nM

Question: And the TGI (NCI-H1975 [25])?
Answer: Active

Question: What about the Activity (Mus musculus [26]) of the same molecule?
Answer: Non-toxic

Question: With `COc1cc2ncnc(Nc3ccc(F)c(Cl)c3)c2cc1NC(=O)/C=C/CNC1CC1` as the molecule, how does the Activity (Mus musculus [27]) read?
Answer: Toxic

Question: What about the Activity (Mus musculus [28]) of the same molecule?
Answer: Toxic

Question: And the GI50 (NCI-H1975 [5])?
Answer: 11.2 nM

Question: What about the Activity (Mus musculus [29]) of the same molecule?
Answer: Toxic

Question: And the Activity (Mus musculus [30])?
Answer: Toxic

Question: What about the IC50 [17] of the same molecule?
Answer: 2.1 nM

Question: What about the TGI (NCI-H1975 [31]) of the same molecule?
Answer: Active

Question: What about the mortality at 216 h [32] of the same molecule?
Answer: > 50%

Question: And the Activity (Mus musculus [33])?
Answer: Toxic

Question: Which GI50 (NCI-H1975 [5]) does the source give for `C#Cc1cccc(Nc2ncnc3cc(OCC)c(NC(=O)/C=C/CNC4CC4)cc23)c1` here?
Answer: 16.5 nM

Question: What about the Activity (Mus musculus [34]) of the same molecule?
Answer: Non-toxic

Question: And the IC50 [17]?
Answer: 4.2 nM

Question: What about the mortality [35] of the same molecule?
Answer: > 50%

Question: And the Activity (Mus musculus [36])?
Answer: Toxic
